The values that follow come from ChEMBL document CHEMBL4130356, “Design, synthesis and 2D QSAR study of novel pyridine and quinolone hydrazone derivatives as potential antimicrobial and antitubercular agents” (Eur J Med Chem, 2017).

Series [1] relates to Streptococcus pneumoniae. The series can be described thus: Potency index, ratio of ampicillin MIC to test compound MIC for Streptococcus pneumoniae RCMB 010010. It counts as functional.
The subject of series [2] is Escherichia coli. Put plainly: Antimicrobial activity against Escherichia coli RCMB 010052 after 24 hrs by serial dilution method. Type of series: functional. As to conditions: RCMB 010052, 24 h. The method, boiled down:
(§1)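 Serial twofold dilution in microtiter plates starting from a 100 mmol stock in DMSO; final concentrations 125 down to 0.12 […]. Incubated at 37°C and read on a microplate reader after 24 h. Ciprofloxacin was the reference. Run in triplicate, with the average taken. MIC was the lowest concentration inhibiting growth.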

The subject of series [3] is WI-38. The series can be described thus: Cytotoxicity against human WI38 cells assessed as reduction in cell viability after 24 hrs by crystal violet staining-based colorimetric method. The following applies: WI-38, 24 h. Put shortly: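 WI-38 cells were grown in DMEM with 10% FBS at 37°C and 5% CO2, then seeded at 1×10^4 cells/well. Serial twofold dilutions were added, three wells per concentration. Viability was read by crystal violet stain, solubilised in 30% acetic acid, at 490 nm. Run in triplicate. IC50 was estimated from dose-response plots.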

For series [4], the system named is Staphylococcus aureus. Put plainly: Antimicrobial activity against Staphylococcus aureus RCMB 010028 after 24 hrs by serial dilution method. It counts as functional. The following applies: RCMB 010028, 24 h. Put shortly:
as §1

Series [5] relates to Staphylococcus aureus. The series can be described thus: Antimicrobial activity against Staphylococcus aureus RCMB 010028 assessed as diameter of zone inhibition at 100 ug/ml after 24 hrs by agar well diffusion assay. The following applies: RCMB 010028, 24 h, read-out: DIZ. It counts as functional. Put shortly: (§2)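 Agar well diffusion on nutrient agar plates seeded with the bacterium, using 1 cm wells. Plates were held at 4°C for 1 h for diffusion, then incubated at 37°C. Inhibition zone diameters were measured at 24 h. Ciprofloxacin was the positive control. Run in triplicate, with the mean zone reported.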
In general terms: Agar diffusion results depend on both activity and mobility in agar.

Series [6] relates to Streptococcus pneumoniae. The series can be described thus: Antimicrobial activity against Streptococcus pneumoniae RCMB 010010 assessed as diameter of zone inhibition at 100 ug/ml after 24 hrs by agar well diffusion assay. It counts as functional. As to conditions: RCMB 010010, 24 h, read-out: DIZ. The method, boiled down:
as §2

For series [7], the system named is Mycobacterium tuberculosis. The series can be described thus: Antimycobacterial activity against Mycobacterium tuberculosis RCMB 010126 clinical isolate assessed as inhibition zone after 7 days by MABA. Type of series: functional. Put shortly:
(§3)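 Inoculum from fresh LJ culture resuspended in 7H9-S broth with casitone, glycerol and OADC, adjusted to McFarland No. 1 and diluted 1:20. Serial two-fold compound dilutions in 7H9-S; isoniazid reference. Incubated 7 days at 37°C in air, then Alamar blue added and incubated overnight. Percent inhibition = 1 − (test well/growth-control mean) × 100; MIC = lowest concentration preventing blue-to-pink change.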
For orientation: The colour change of resazurin is a common sign of viable cells or microbes.

Series [8] deals with Streptococcus pneumoniae. The series can be described thus: Antimicrobial activity against Streptococcus pneumoniae RCMB 010010 after 24 hrs by serial dilution method. It counts as functional. As to conditions: RCMB 010010, 24 h. Put shortly:
as §1

The test system of series [9] is Aspergillus fumigatus. Put plainly: Antimicrobial activity against Aspergillus fumigatus RCMB 02568 after 48 hrs by serial dilution method. The following applies: RCMB 02568, 48 h. It counts as functional. The method, boiled down:
(§4)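 Serial twofold dilution in microtiter plates starting from a 100 mmol stock in DMSO; final concentrations 125 down to 0.12 […]. Incubated at 28°C and read on a microplate reader after 48 h. Amphotericin B was the reference. Run in triplicate, with the average taken. MIC was the lowest concentration inhibiting growth.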

Series [10] is described as follows: Selectivity index, ratio of IC50 for human WI38 cells to MIC for Mycobacterium tuberculosis RCMB 010126 clinical isolate. It counts as toxicity. The following applies: read-out: Selectivity Index. The method, boiled down:
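WI-38 human lung fibroblasts grown in DMEM with 10% FBS at 37°C and 5% CO2, seeded at 1×10^4 cells/well, and exposed to serial two-fold dilutions in triplicate. Viability read by crystal violet stain at 490 nm. IC50 taken from dose-response plots. Ratio uses this IC50 against the MABA MIC for M. tuberculosis.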

The subject of series [11] is Candida albicans. Put plainly: Antimicrobial activity against Candida albicans RCMB 05036 after 48 hrs by serial dilution method. It counts as functional. The following applies: RCMB 05036, 48 h. Put shortly:
as §4

Series [12] relates to Candida albicans. The series can be described thus: Antimicrobial activity against Candida albicans RCMB 05036 assessed as diameter of zone inhibition at 100 ug/ml after 48 hrs by agar well diffusion assay. Type of series: functional. The following applies: RCMB 05036, 48 h, read-out: DIZ. Put shortly: (§5)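 Agar well diffusion on malt agar plates seeded with the fungus, using 1 cm wells. Plates were held at 4°C for 1 h for diffusion, then incubated at 28°C. Inhibition zone diameters were measured at 48 h. Amphotericin B was the positive control. Run in triplicate, with the mean zone reported.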

Series [13] relates to Aspergillus fumigatus. Put plainly: Antimicrobial activity against Aspergillus fumigatus RCMB 02568 assessed as diameter of zone inhibition at 100 ug/ml after 48 hrs by agar well diffusion assay. It counts as functional. As to conditions: RCMB 02568, 48 h, read-out: DIZ. The method, boiled down: as §5
Series [14] deals with Pseudomonas aeruginosa. As to conditions: RCMB 010043.
For series [15], the system named is Pseudomonas aeruginosa. The following applies: RCMB 010043, 100 ug/ml.
Series [16] has as its system Escherichia coli. The series can be described thus: Potency index, ratio of ciprofloxacin MIC to test compound MIC for Escherichia coli RCMB 010052. Type of series: functional.
Series [17] concerns Escherichia coli. The series can be described thus: Antimicrobial activity against Escherichia coli RCMB 010052 assessed as diameter of zone inhibition at 100 ug/ml after 24 hrs by agar well diffusion assay. It counts as functional. The following applies: RCMB 010052, 24 h, read-out: DIZ. Put shortly: as §2
Series [18] relates to Mycobacterium tuberculosis. The series can be described thus: Antimycobacterial activity against Mycobacterium tuberculosis RCMB 010126 clinical isolate after 7 days by MABA. Type of series: functional. The method, boiled down: as §3
Where [19] appears, read: Mycobacterium tuberculosis, RCMB 010126, 168 h.

The structures appear in SMILES notation. Values after ≈ are worked out from the molar mass of the structure shown. Active and inactive are the calls of the source. The rule behind the calls is not given here.

As to `COc1cc(/C=N/NC(=O)c2ccc(-c3cccc(Cl)c3)nc2C)cc(OC)c1OC`, the Ratio in [1] and in series [16] was 2 throughout. In addition, the MIC in series [2] was 0.49 µg/mL (≈ 1.11 µM); in series [4] it was 1.95 µg/mL (≈ 4.43 µM); in [8], 0.49 µg/mL (≈ 1.11 µM); in series [9], 0.98 µg/mL (≈ 2.23 µM); in series [11] it was 0.49 µg/mL (≈ 1.11 µM); in series [18] (setting [19]) it was 0.78 µg/mL (≈ 1.77 µM). Moreover, the IC50 in series [3] was 495 µg/mL (≈ 1130 µM). Moreover, the zone of inhibition at 100 µg/mL in series [5] was 21.3 mm; in series [6], 23.1 mm; in [12] it was 21.4 mm; in [13], 23.3 mm; in series [17], 25.3 mm. The “inhibition zone (IZ)” value in [7] was determined as 70.48 mm. Moreover, the selectivity ratio in [10] stood at 635. Further, the MIC result in [14] is “inactive”. Besides, the DIZ entry in [15] was “inactive”.
For the compound `COc1ccc(/C=N/NC(=O)c2ccc(-c3ccc(Cl)cc3)nc2C)cc1`, the MIC came out at 1.95 µg/mL (≈ 5.13 µM) in series [2]; 3.9 µg/mL (≈ 10.3 µM) in series [4]; 1.95 µg/mL (≈ 5.13 µM) in [8]; 1.95 µg/mL (≈ 5.13 µM) in series [9]; 3.9 µg/mL (≈ 10.3 µM) in series [11]; 0.78 µg/mL (≈ 2.05 µM) in [18] (setting [19]). The IC50 in series [3] came out at 500 µg/mL (≈ 1320 µM). Also, the zone of inhibition at 100 µg/mL came out at 20.1 mm in series [5]; 21.3 mm in [6]; 19.2 mm in series [12]; 20.9 mm in [13]; 20.9 mm in series [17]. Moreover, the “inhibition zone (IZ)” value in [7] was 70.34 mm. For the same compound, the selectivity ratio in [10] stood at 641. For the same compound, the MIC result in series [14] is “inactive”. For the same compound, in series [15], the DIZ entry was “inactive”.
In the case of `O=C(N/N=C/c1ccc(Cl)cc1Cl)c1c[nH]c2cc(Cl)ccc2c1=O`, the MIC in series [2] is 0.49 µg/mL (≈ 1.24 µM); in series [4], 1.95 µg/mL (≈ 4.94 µM); in series [8], 0.98 µg/mL (≈ 2.48 µM); in series [9], 3.9 µg/mL (≈ 9.88 µM); in [11], 3.9 µg/mL (≈ 9.88 µM). In addition, the zone of inhibition at 100 µg/mL in [5] was determined as 20.6 mm; in [6] it was 22.1 mm; in [12] it was 19.6 mm; in series [13], 20.3 mm; in series [17], 24.3 mm. For the same compound, in series [7], the “inhibition zone (IZ)” value was “inactive”. Moreover, the MIC entry in series [14] and in [18] was “inactive” each time. In series [15], the DIZ result is “inactive”. Also, the Ratio in [16] was found to be 2.
Turning to `COc1ccc(/C=N/NC(=O)c2ccc(-c3cccc(Cl)c3)nc2C)cc1`, the MIC in series [2] worked out at 3.9 µg/mL (≈ 10.3 µM); in [4] it was 3.9 µg/mL (≈ 10.3 µM); in series [8], 3.9 µg/mL (≈ 10.3 µM); in series [9], 1.95 µg/mL (≈ 5.13 µM); in [11], 7.81 µg/mL (≈ 20.6 µM); in series [18] (setting [19]), 1.56 µg/mL (≈ 4.11 µM). Further, the IC50 in series [3] came to 500 µg/mL (≈ 1320 µM). In addition, the zone of inhibition at 100 µg/mL is 19.6 mm in series [5]; 20.9 mm in series [6]; 18.2 mm in series [12]; 20.6 mm in series [13]; 20.3 mm in series [17]. Also, the “inhibition zone (IZ)” value in [7] is recorded as 60.42 mm. For the same compound, the selectivity ratio in series [10] was determined as 321. For the same compound, in series [14], the MIC entry was “inactive”. Also, the DIZ result in [15] was “inactive”.

Broadly, the MIC is the lowest concentration that inhibits growth of the organism. A word on the IC50: it is the point on the concentration scale where inhibition reaches its midpoint.
